NR2E3 ag-1: NR2E3 agonists in two-hybrid cells, primary screen, cell-based, luminescence, CHO-S, Gal4-NCOR/VP16-NR2E3. Photoreceptor-specific nuclear receptor (Homo sapiens), Q9Y5X4. luciferase. inhibition of corepressor binding, % at 3.98 µM. 0.35% of 360,000 active;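 active means inhibition above the mean of all tested compounds plus 3 SD, cut at about 70% in these data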;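 further: higher means lower luciferase signal from less NR2E3 corepressor binding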
Target sequence (Q9Y5X4 whole entry, looked up, the tested form may be a part): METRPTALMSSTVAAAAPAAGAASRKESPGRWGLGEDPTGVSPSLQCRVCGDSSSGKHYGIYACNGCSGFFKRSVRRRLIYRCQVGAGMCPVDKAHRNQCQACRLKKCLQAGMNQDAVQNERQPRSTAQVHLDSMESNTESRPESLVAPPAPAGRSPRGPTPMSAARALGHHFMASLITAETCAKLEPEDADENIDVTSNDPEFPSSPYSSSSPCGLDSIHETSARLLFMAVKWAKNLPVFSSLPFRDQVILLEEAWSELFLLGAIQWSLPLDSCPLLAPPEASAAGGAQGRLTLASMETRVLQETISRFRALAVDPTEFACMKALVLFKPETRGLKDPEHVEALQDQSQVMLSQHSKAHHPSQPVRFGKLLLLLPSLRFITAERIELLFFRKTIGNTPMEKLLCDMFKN
697 NFkB inh: inhibitors of PMA/ionomycin-induced NF-kB reporter, 697 cells, primary screen, B-cell NF-kB inhibitor project, cell-based, luminescence, uHTS; 697 B-cell NF-kB luciferase reporter, 16 h; 0.33% of 330,000 active; inhibition, % at 4 µM; in the data active means inhibition above about 35%
Jurkat NFkB inh: inhibitors of induced NF-kB luciferase reporter, primary screen, TCR NF-kB activation inhibitor project, cell-based, luminescence, uHTS | Jurkat, PMA/ionomycin-induced NF-kB luciferase reporter | 0.53% of 330,000 active | inhibition, % at 4 µM; in the data active means inhibition above about 50%
FGF22 binding: binders of human FGF22 protein, primary screen, FGF22 synaptogenesis inhibitor project, biophysical, thermal shift, single point; Fibroblast growth factor 22 (Homo sapiens), Q9HCT0; recombinant FGF22 thermal shift, SYPRO orange fluorescence; percent of sucrose octasulfate shift, DMSO zero; activity (Tm shift, normalised), % at 9.99 µM; 1.5% of 340,000 active; AID 651658, 2012;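 active means mean Tm shift, scaled 0 neutral to 100 positive control, at about 1.3% or above, every replicate too, limit read from the data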
Target sequence (Q9HCT0 whole entry, looked up): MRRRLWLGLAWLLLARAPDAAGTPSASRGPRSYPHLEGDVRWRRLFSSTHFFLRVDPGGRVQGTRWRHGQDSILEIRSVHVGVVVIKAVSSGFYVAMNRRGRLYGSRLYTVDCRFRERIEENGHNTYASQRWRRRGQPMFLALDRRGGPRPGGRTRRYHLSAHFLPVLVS
NR2E3 ag-2: inhibitors of NR2E3-RetCOR corepressor binding, primary screen, NR2E3 agonist project, biochemical, TR-FRET, GST-NR2E3, biotin-RetCOR. 1536-well. Photoreceptor-specific nuclear receptor (Homo sapiens), Q9Y5X4. AID 2300, 2010. inhibition of corepressor binding, % at 4.78 µM. 0.12% of 320,000 active;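 active means percent inhibition above the cutoff of mean plus 3 SD of all tested compounds, set per screening campaign, cut at about 20% in these data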
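system = GST-tagged NR2E3 plus biotinylated RetCOR corepressor | input = 1.35 nM GST-NR2E3 | also added = 7 nM biotin-RetCOR | schedule = 5 h incubation at 4 °C | measured by = TR-FRET with europium anti-GST and streptavidin-D2, 340 nm excitation | read-out = percent loss of FRET ratio relative to control wells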
miR-122 sensor: miR-122 Renilla sensor signal increase in Huh7, primary screen, miR-122 inhibitor project, cell-based, single point, plate reader. 0.3% of 340,000 active. Huh7 miR-122 Renilla luciferase sensor, 48 h; neutral wells = 0, positive control = 100. AID 602342, 2012. activation (reporter increase), % at 12.5 µM;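 active means mean replicate activation score at least 90 and every replicate individually at or above 90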;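 further: higher luciferase means less miR-122 activity so hits act as miR-122 inhibitors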
697 NFkB conf: PMA/ionomycin-induced NF-kB reporter inhibitors, 697 retest, confirmation, B-cell NF-kB inhibitor project, cell-based, luminescence, single concentration | shares compounds with 697 NFkB inh | 697 B-cell NF-kB luciferase, 16 h | inhibition, % at 4 µM | 35% of 2,000 active | AID 449746, 2010; in the data active means inhibition mostly above about 28%, no sharp cut-off; inactive means mostly below about 22%
Of the large screens only hits and unclear results are named; the others gave an inactive call (follow-up assays come after a bar, where shown). An excerpt weighted towards active compounds, which were near 2.2% of everything screened.

CC(C)C(NC(=O)c1ccccc1F)C(=O)NCc1ccccc1 (centres undefined)	none
Cc1ccc(-c2nc(N)n(C(=O)c3ccco3)n2)cc1	697 NFkB inh 36 | 697 NFkB conf inactive
C[C@H]1CN([C@@H](C)CO)C(=O)c2cc(NC(=O)NC3CCCCC3)ccc2O[C@@H]1CN(C)C	none (no result: NR2E3 ag-1, 697 NFkB inh, Jurkat NFkB inh, NR2E3 ag-2)
NC(=S)N=Nc1c(O)n(Cc2ccc(F)cc2)c2ccccc12	none (no result: FGF22 binding, miR-122 sensor)
Cn1c(=O)n(C)c2cc(/C=C3/NC(=O)N(Cc4ccccc4)C3=O)ccc21	697 NFkB inh 47 (no result: FGF22 binding) | 697 NFkB conf 27
CCc1[nH]nc2c1C(c1ccc(Br)s1)C(C#N)=C(N)O2 (centres undefined)	697 NFkB inh 43 (no result: FGF22 binding) | 697 NFkB conf inactive
COc1cc(-c2ccc(NC(=O)NC3CC3)c(OC)c2)ccc1NC(=O)NC1CC1	none (no result: NR2E3 ag-1, miR-122 sensor) | 697 NFkB conf inactive
C[C@H](CO)N1C[C@H](C)[C@H](CN(C)S(=O)(=O)c2cn(C)cn2)Oc2ncc(C#Cc3ccc(F)cc3)cc2C1=O	none (no result: NR2E3 ag-1, 697 NFkB inh, Jurkat NFkB inh, NR2E3 ag-2)
CC1=NN(C(N)=S)C(=O)C1N=Nc1ccc(Br)cc1 (centres undefined)	none (no result: NR2E3 ag-2) | 697 NFkB conf inactive
C/C(=N\NC(=S)Nc1cccc(C)c1)c1cccc(N)c1	none (no result: FGF22 binding)
O=C(Nc1nccs1)c1cc2c(s1)CCCCC2	none (no result: FGF22 binding) | 697 NFkB conf inactive
COc1ccc(Nc2nc3ccccc3nc2NS(=O)(=O)c2cccs2)cc1	none (no result: FGF22 binding)
O=C(NC1CCC1)[C@@H]1[C@@H](CO)[C@@H]2Cn3c(ccc(-c4ccccc4F)c3=O)[C@@H]2N1Cc1ccncc1	none (no result: NR2E3 ag-1, 697 NFkB inh, Jurkat NFkB inh, NR2E3 ag-2)
Cc1[nH]nc(N2CCCCC2)c1[N+](=O)[O-]	none (no result: FGF22 binding)
Cc1nn(C)cc1CN1CCC(CO)(CCOc2ccccc2)CC1	697 NFkB inh 43 (no result: miR-122 sensor) | 697 NFkB conf inactive
Cc1ccccc1CN(C)CCS(=O)(=O)c1cc(Cl)ccc1Cl	697 NFkB inh 36 (no result: miR-122 sensor) | 697 NFkB conf inactive
COc1ccc(S(=O)(=O)NCC2CCCO2)cc1Cl (centres undefined)	none
COc1ccc(C(=O)CC(=O)c2ccccc2O)cc1	none
O=C(N[C@@H]1CC[C@H](CCNS(=O)(=O)c2ccccc2Cl)O[C@@H]1CO)c1ccc(F)cc1	none (no result: NR2E3 ag-1, 697 NFkB inh, Jurkat NFkB inh, NR2E3 ag-2, miR-122 sensor)
COCCNC(=O)c1c(N)n(-c2cccc(C)c2)c2nc3ccccc3nc12	697 NFkB inh 35 (no result: FGF22 binding) | 697 NFkB conf inactive
CCCNC(=O)N1[C@H](CO)[C@@H]2c3ccccc3N(C(=O)c3cccnc3)C[C@@H]21	none (no result: NR2E3 ag-1, 697 NFkB inh, Jurkat NFkB inh, NR2E3 ag-2)
CC(C)CCNC(=O)C(c1ccco1)N(Cc1ccccc1)C(=O)c1snc(C(N)=O)c1N (centres undefined)	none
Cc1ccc(C(=O)C(C)OC(=O)c2ccccc2[N+](=O)[O-])cc1 (centres undefined)	none (no result: FGF22 binding, miR-122 sensor) | 697 NFkB conf inactive
CC(=O)c1csc(COc2ccc(Cl)cc2)n1	none (no result: miR-122 sensor) | 697 NFkB conf inactive
Cc1ccc(S(=O)(=O)N(C)C[C@@H]2OCCCC[C@@H](C)Oc3ccc(NC(=O)CCCN(C)C)cc3C(=O)N([C@@H](C)CO)C[C@@H]2C)cc1	none (no result: NR2E3 ag-1, 697 NFkB inh, Jurkat NFkB inh, NR2E3 ag-2)
COc1ccc(S(=O)(=O)Nc2ccc3c(c2)C(=O)N([C@@H](C)CO)C[C@@H](C)[C@H](CN(C)S(=O)(=O)c2cn(C)cn2)OCCCC[C@H](C)O3)cc1	none (no result: NR2E3 ag-1, 697 NFkB inh, Jurkat NFkB inh, NR2E3 ag-2)
O=C(O)c1ccccc1N/N=C\c1ccnc2ccccc12	none (no result: FGF22 binding) | 697 NFkB conf inactive
ClCc1nnc(-c2ccccc2)o1	697 NFkB inh 35 (no result: miR-122 sensor) | 697 NFkB conf 29
CC1(C)Cc2c(sc(NC(=O)Cc3ccccc3)c2C#N)CO1	697 NFkB inh 41 (no result: miR-122 sensor) | 697 NFkB conf inactive
